Laboratory results: ChEMBL document CHEMBL4689842, “EUbOPEN Chemogenomics Library wave 1” (2021)

Tests used:
Format in all cases: toxicity, cell-based
[1] = test system: U2OS; experiment: Multiplex assay against U2OS; conditions: human
In short: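 Live cells were stained at seeding with Hoechst33342, BioTracker Green Microtubule Cytoskeleton Dye, MitoTracker Red and Annexin V Alexa Fluor 680, then imaged on a CQ1 microscope at 37°C and 5% CO2 after compound addition. CellPathfinder machine-learning gating split cells into Hoechst high-intensity objects or normal cells. Normal cells were split into healthy, pyknosed or fragmented nuclei, and pyknosed cells into mitotic or apoptotic. Tubulin, mitochondrial-mass and membrane-permeability phenotypes are per cents of healthy-nucleus cells.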

[2] = test system: HEK-293T; experiment: Incucyte cell viability with HEK293T; conditions: human, 10 µM, compound concentration 10 uM; further: filed as whole numbers so only -1 and 0 and 1 occur
[3] = test system: Fibroblast; experiment: Incucyte cell viability with human fibroblast; conditions: 10 µM, compound concentration 10 uM; further: filed as whole numbers so only -1 and 0 and 1 occur
[4] = test system: U2OS; experiment: Incucyte cell viability with U2OS; conditions: human, 10 µM, compound concentration 10 uM; further: filed as whole numbers so only -1 and 0 and 1 occur
[5] = 12 h, 1 µM, compound concentration 1 uM, replicate 1
[6] = 12 h, 1 µM, compound concentration 1 uM, replicate 2
[7] = 12 h, 10 µM, compound concentration 10 uM, replicate 1
[8] = 12 h, 10 µM, compound concentration 10 uM, replicate 2
[9] = 24 h, 1 µM, compound concentration 1 uM, replicate 1
[10] = 24 h, 1 µM, compound concentration 1 uM, replicate 2
[11] = 24 h, 10 µM, compound concentration 10 uM, replicate 1
[12] = 24 h, 10 µM, compound concentration 10 uM, replicate 2
[13] = 48 h, 1 µM, compound concentration 1 uM, replicate 1
[14] = 48 h, 1 µM, compound concentration 1 uM, replicate 2
[15] = 48 h, 10 µM, compound concentration 10 uM, replicate 1
[16] = 48 h, 10 µM, compound concentration 10 uM, replicate 2
[17] = 0 h, replicate number 1, timepoint 0 hours
[18] = 6 h, replicate number 2, timepoint 6 hours
[19] = 12 h, replicate number 1, timepoint 12 hours
[20] = 18 h, replicate number 1, timepoint 18 hours
[21] = 24 h, replicate number 1, timepoint 24 hours

CN(c1cc(C(F)(F)F)nc(OCCC(=O)O)n1)c1cccc2c1CCC2
Population Apoptotic (%) [1, 5]: 33% | Population Fragmented Nuclei (%) [1, 5]: 24% | Population Healthy Nuclei (%) [1, 5]: 64% | Population Hoechst High Intensity Objects (%) [1, 5]: 11% | Population Membrane Permeable-Phenotype (%) [1, 5]: 8% | Population Mitochondria Different-Phenotype (%) [1, 5]: 12% | Population Mitotic Cells (%) [1, 5]: 66% | Population Normal (%) [1, 5]: 88% | Population Pyknosed Nuclei (%) [1, 5]: 11% | Population Tubulin-Different-Phenotype (%) [1, 5]: 10% | Total Cell Count [1, 5]: 191 | Population Apoptotic (%) [1, 6]: 0% | Population Fragmented Nuclei (%) [1, 6]: 9% | Population Healthy Nuclei (%) [1, 6]: 80% | Population Hoechst High Intensity Objects (%) [1, 6]: 12% | Population Membrane Permeable-Phenotype (%) [1, 6]: 4% | Population Mitochondria Different-Phenotype (%) [1, 6]: 20% | Population Mitotic Cells (%) [1, 6]: 100% | Population Normal (%) [1, 6]: 87% | Population Pyknosed Nuclei (%) [1, 6]: 9% | Population Tubulin-Different-Phenotype (%) [1, 6]: 28% | Total Cell Count [1, 6]: 65 | Population Apoptotic (%) [1, 7]: 23% | Population Fragmented Nuclei (%) [1, 7]: 11% | Population Healthy Nuclei (%) [1, 7]: 77% | Population Hoechst High Intensity Objects (%) [1, 7]: 5% | Population Membrane Permeable-Phenotype (%) [1, 7]: 9% | Population Mitochondria Different-Phenotype (%) [1, 7]: 13% | Population Mitotic Cells (%) [1, 7]: 76% | Population Normal (%) [1, 7]: 94% | Population Pyknosed Nuclei (%) [1, 7]: 11% | Population Tubulin-Different-Phenotype (%) [1, 7]: 15% | Total Cell Count [1, 7]: 149 | Population Apoptotic (%) [1, 8]: 0% | Population Fragmented Nuclei (%) [1, 8]: 13% | Population Healthy Nuclei (%) [1, 8]: 86% | Population Hoechst High Intensity Objects (%) [1, 8]: 14% | Population Membrane Permeable-Phenotype (%) [1, 8]: 4% | Population Mitochondria Different-Phenotype (%) [1, 8]: 10% | Population Mitotic Cells (%) [1, 8]: 0% | Population Normal (%) [1, 8]: 85% | Population Pyknosed Nuclei (%) [1, 8]: 0% | Population Tubulin-Different-Phenotype (%) [1, 8]: 30% | Total Cell Count [1, 8]: 71 | Population Apoptotic (%) [1, 9]: 40% | Population Fragmented Nuclei (%) [1, 9]: 16% | Population Healthy Nuclei (%) [1, 9]: 77% | Population Hoechst High Intensity Objects (%) [1, 9]: 7% | Population Membrane Permeable-Phenotype (%) [1, 9]: 6% | Population Mitochondria Different-Phenotype (%) [1, 9]: 10% | Population Mitotic Cells (%) [1, 9]: 60% | Population Normal (%) [1, 9]: 92% | Population Pyknosed Nuclei (%) [1, 9]: 6% | Population Tubulin-Different-Phenotype (%) [1, 9]: 5% | Total Cell Count [1, 9]: 200 | Population Apoptotic (%) [1, 10]: 0% | Population Fragmented Nuclei (%) [1, 10]: 4% | Population Healthy Nuclei (%) [1, 10]: 95% | Population Hoechst High Intensity Objects (%) [1, 10]: 8% | Population Membrane Permeable-Phenotype (%) [1, 10]: 2% | Population Mitochondria Different-Phenotype (%) [1, 10]: 13% | Population Mitotic Cells (%) [1, 10]: 0% | Population Normal (%) [1, 10]: 91% | Population Pyknosed Nuclei (%) [1, 10]: 0% | Population Tubulin-Different-Phenotype (%) [1, 10]: 30% | Total Cell Count [1, 10]: 68 | Population Apoptotic (%) [1, 11]: 52% | Population Fragmented Nuclei (%) [1, 11]: 8% | Population Healthy Nuclei (%) [1, 11]: 84% | Population Hoechst High Intensity Objects (%) [1, 11]: 3% | Population Membrane Permeable-Phenotype (%) [1, 11]: 5% | Population Mitochondria Different-Phenotype (%) [1, 11]: 10% | Population Mitotic Cells (%) [1, 11]: 47% | Population Normal (%) [1, 11]: 96% | Population Pyknosed Nuclei (%) [1, 11]: 7% | Population Tubulin-Different-Phenotype (%) [1, 11]: 14% | Total Cell Count [1, 11]: 176 | Population Apoptotic (%) [1, 12]: 0% | Population Fragmented Nuclei (%) [1, 12]: 13% | Population Healthy Nuclei (%) [1, 12]: 81% | Population Hoechst High Intensity Objects (%) [1, 12]: 13% | Population Membrane Permeable-Phenotype (%) [1, 12]: 3% | Population Mitochondria Different-Phenotype (%) [1, 12]: 13% | Population Mitotic Cells (%) [1, 12]: 100% | Population Normal (%) [1, 12]: 86% | Population Pyknosed Nuclei (%) [1, 12]: 5% | Population Tubulin-Different-Phenotype (%) [1, 12]: 44% | Total Cell Count [1, 12]: 79 | Population Apoptotic (%) [1, 13]: 43% | Population Fragmented Nuclei (%) [1, 13]: 7% | Population Healthy Nuclei (%) [1, 13]: 86% | Population Hoechst High Intensity Objects (%) [1, 13]: 5% | Population Membrane Permeable-Phenotype (%) [1, 13]: 4% | Population Mitotic Cells (%) [1, 13]: 56% | Population Normal (%) [1, 13]: 94% | Population Pyknosed Nuclei (%) [1, 13]: 6% | Population Tubulin-Different-Phenotype (%) [1, 13]: 8% | Total Cell Count [1, 13]: 200 | Population Apoptotic (%) [1, 14]: 40% | Population Fragmented Nuclei (%) [1, 14]: 6% | Population Healthy Nuclei (%) [1, 14]: 88% | Population Hoechst High Intensity Objects (%) [1, 14]: 6% | Population Membrane Permeable-Phenotype (%) [1, 14]: 5% | Population Mitochondria Different-Phenotype (%) [1, 14]: 15% | Population Mitotic Cells (%) [1, 14]: 60% | Population Normal (%) [1, 14]: 93% | Population Pyknosed Nuclei (%) [1, 14]: 4% | Population Tubulin-Different-Phenotype (%) [1, 14]: 24% | Total Cell Count [1, 14]: 81 | Population Apoptotic (%) [1, 15]: 50% | Population Fragmented Nuclei (%) [1, 15]: 5% | Population Healthy Nuclei (%) [1, 15]: 89% | Population Hoechst High Intensity Objects (%) [1, 15]: 2% | Population Membrane Permeable-Phenotype (%) [1, 15]: 2% | Population Mitochondria Different-Phenotype (%) [1, 15]: 9% | Population Mitotic Cells (%) [1, 15]: 50% | Population Normal (%) [1, 15]: 97% | Population Pyknosed Nuclei (%) [1, 15]: 4% | Population Tubulin-Different-Phenotype (%) [1, 15]: 15% | Total Cell Count [1, 15]: 251 | Population Apoptotic (%) [1, 16]: 20% | Population Fragmented Nuclei (%) [1, 16]: 8% | Population Healthy Nuclei (%) [1, 16]: 87% | Population Hoechst High Intensity Objects (%) [1, 16]: 6% | Population Membrane Permeable-Phenotype (%) [1, 16]: 1% | Population Mitochondria Different-Phenotype (%) [1, 16]: 6% | Population Mitotic Cells (%) [1, 16]: 80% | Population Normal (%) [1, 16]: 93% | Population Pyknosed Nuclei (%) [1, 16]: 3% | Population Tubulin-Different-Phenotype (%) [1, 16]: 38% | Total Cell Count [1, 16]: 113 | Growth Rate [2, 17]: 0 | Growth Rate [2, 18]: 0 | Growth Rate [2, 19]: 1 | Growth Rate [2, 20]: 1 | Growth Rate [2, 21]: 1 | Growth Rate [3, 17]: 1 | Growth Rate ([3]; 0 h, replicate number 2, timepoint 0 hours): 0 | Growth Rate ([3]; 6 h, replicate number 1, timepoint 6 hours): 0 | Growth Rate [3, 19]: 1 | Growth Rate [3, 20]: 0 | Growth Rate [3, 21]: 0 | Growth Rate ([3]; 24 h, replicate number 2, timepoint 24 hours): 1 | Growth Rate [4, 17]: 0 | Growth Rate [4, 18]: 0 | Growth Rate [4, 19]: 0 | Growth Rate [4, 20]: 0 | Growth Rate [4, 21]: 0
